Shown is part of a subset that was picked to be rich in hits.
ABCB1 inh: blocks JC-1 efflux by human ABCB1 transporter. P08183. CCRF-Adr cells, flow cytometry. inhibition, % at 6.6 µM. actives 0.067% (n = 190,000); in the data active = inhibition above about 40%;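 note: 0% = vehicle and 100% = reference inhibitor; higher value means more JC-1 retained so stronger ABCB1 efflux block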
ABCG2 block: human ABCG2 inhibition, ABCB1 as counter-screen; IgMXP3 cells, JC-1 efflux, flow cytometry; inhibition, % at 6.6 µM; actives 0.1% (n = 190,000);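 active = inhibition above 80%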;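 note: 0% = DMSO and 100% = nicardipine control wells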
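Test system: IgMXP3 (ABCG2) plus far-red-tagged CCRF-Adr (ABCB1) cells / Amount: 3 million cells/mL in well / Reagent: JC-1 transporter substrate / Timing: 10 min compound exposure, 25 °C / Signal: flow cytometry, 530 nm JC-1 signal / Read-out: percent efflux inhibition, scaled nicardipine 100% to DMSO 0% / Benchmarks: nicardipine as high control, DMSO as low control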
Biofilm kill mix: mixtures killing C. albicans biofilm; C. albicans biofilm persisters + clotrimazole, fluorescence viability; primary screen in compound mixtures of four per well; inhibition, % at 7.6 µM; actives 0.02% (n = 120,000); AID 1242;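 active = inhibition above 30.3% in the primary screen of four-compound pools, then above 30% when the compound was retested; inconclusive = passed the primary limit but could not be retested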;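 note: compounds exposed to preformed 24 h biofilms for 48 h; 0% = untreated biofilm control and 100% = clotrimazole plus chlorhexidine kill blank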
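Incubation: 24 h biofilm formation, then 48 h compound exposure, 37 °C | Material: C. albicans biofilms | Buffer or medium: RPMI/MOPS medium, pH 7.0 | Measured by: 2-h Alamar Blue fluorescence, 535/590 nm excitation/emission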
ROMK primary: modulates human ROMK potassium channel activity. B-score at 10 µM. Tet-inducible ROMK, thallium flux fluorescence; actives lie on both sides. actives 2% (n = 130,000). AID 1918. P48048;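 active = signal ratio slope over the read window, or its plate-corrected B-score, at least 3 SD from the plate mean, either direction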;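 note: B-score of the F/F0 ratio slope over 7 to 12 s after thallium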
TRPML3 ag: activates the human TRPML3 channel; AID 1448; HEK293 TRPML3-YFP, Fluo-8 calcium fluorescence; 100% = the carbachol control signal; activation, % at 3 µM; actives 0.29% (n = 220,000);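 active = activation above its plate's cutoff, the mean activation of the plate's test wells plus 3 SD, cut at about 12% in these data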;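 note: 0% = DMSO only wells and 100% = carbachol wells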
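Material: TRPML3-YFP stable HEK293 cells | Dosing: One concentration, 3 µM nominal, 0.3% DMSO | Timing: 125 s total fluorescence read per well | Technique: Fluo-8 calcium dye fluorescence, ex 470-495, em 515-575 nm | Measure: Percent activation from peak-to-basal fluorescence ratio, scaled between DMSO and carbachol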
zfTRPN1 agonist: activates the zebrafish TRPN1 channel; HEK293 zebrafish TRPN1-YFP, Fluo-8 calcium fluorescence; 100% = response to 87 µM carbachol; activation, % at 3 µM; actives 0.18% (n = 220,000);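 active = activation above its plate's cutoff, the mean activation of test wells on that plate plus 3 SD, cut at about 19% in these data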;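 note: 0% = DMSO alone and 100% = 87 µM carbachol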
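Assay system: Zebrafish TRPN1-YFP in HEK293 cells | Incubation: Dye loading 1 h at 37 °C, then 30 min room temperature | Measured by: Kinetic Fluo-8 fluorescence, ex 470-495, em 515-575 nm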
ROMK retest: confirmation of human ROMK potassium channel modulators; shares compounds with ROMK primary; ROMK thallium flux, fluorescence ratio; stronger effect = lower value; normalized thallium flux (F/F0 slope) at 10 µM; actives 54% (n = 3,000); AID 1917;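 active = Flux at 10 µM at least 3 SD below or above vehicle control mean in one or both replicates; inconclusive = no clear call, values can overlap the other calls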
Starred values were filed as active, the others as inactive; ? = inconclusive; nt = no result shown.

SMILES	ABCB1 inh	ABCG2 block	Biofilm kill mix	ROMK primary	TRPML3 ag	zfTRPN1 agonist	ROMK retest
CC(C)NS(=O)(=O)c1ccc(CCC(=O)N2CCCCC2)cc1	0.5	1.4	18.1	-0.468	0.6	1.5	nt
Clc1ccccc1-c1nnc2sc(-c3ccccn3)nn12	0.5	3.9	5.2	nt	-1.2	-1.8	0.0785
CCOC(=O)c1cccc(NC(=O)COc2ccc([N+](=O)[O-])cc2)c1	0.7	4.3	nt	nt	-0.5	0.4	nt
Cn1cc(/C=C2\SC(=S)N(NC(=O)c3ccccc3)C2=O)c2ccccc21	-4.8	-13.5	13.3	-3.01*	1.8	2.8	0.0579*
O=C(NCC1OCCc2ccccc21)c1cc(COc2c(F)cccc2F)on1 (centres undefined)	-0.6	-1.3	9.5	-0.849	0.3	-1.3	nt
COc1ccc2cc(C(=O)NCC(=O)O)sc(=O)c2c1OC	0.9	6.0	nt	nt	0.2	0.4	nt
Cc1cc(Cl)n2ncc(-c3ccccc3)c2n1	nt	nt	18.1	nt	-0.7	-1.6	0.0628*
Cc1onc(-c2ccccc2Cl)c1C(=O)Nc1nnc(-c2cccc([N+](=O)[O-])c2)s1	1.5	4.3	nt	nt	4.8	8.4	0.0611*
CC1CCC(C(C)C)C(OC(=O)C[n+]2cc(-c3ccc(Cl)cc3)n3c2CCCCC3)C1 (centres undefined)	0.2	0.2	15.7	-9.81*	-0.5	-0.7	0.0495*
C=CCN1C(=O)/C(=C/c2ccc(OCC(=O)O)cc2)S/C1=N/c1nccs1	-0.6	-3.1	15.3	-0.27	0.2	-0.8	nt
CCN(CC)CCCNC(=S)N(Cc1cccs1)Cc1cc2cc3c(cc2[nH]c1=O)OCCO3	0.3	4.2	23.9	-11.5*	1.3	0.1	0.0546*
Cc1oc2c(c1C(=O)c1ccccc1)C(=O)C(=O)c1ccccc1-2	1.1	4.7	nt	nt	7.9	-1.0	?
Cc1c(C(=O)Nc2ccccn2)oc2ccccc12	1.0	5.0	nt	nt	0.1	-0.5	nt
Cn1nc(C(F)(F)F)c(-c2cccc(C(F)(F)F)c2)c1NC(=O)Nc1ccc(F)cc1	nt	nt	19.2	nt	8.7	16.9	nt
O=C(c1ccc(CSc2nc3ccncc3[nH]2)cc1)N1CCCCCC1	nt	nt	25.1	nt	0.9	0.9	nt
CC(C)[C@H](NS(=O)(=O)c1ccc2c(c1)OCCO2)C(=O)OCC(=O)Nc1ccccc1Cl	1.0	6.2	6.3	-1.87	0.9	-0.6	nt
CCCCN(C(=S)SC)C1CCS(=O)(=O)C1 (centres undefined)	nt	nt	13.8	nt	-0.2	1.1	nt
CCOC(=O)C1=C(C)N=C2SC(C(=O)OC)=CC(=O)N2C1c1ccc(OC)cc1 (centres undefined)	-0.7	-6.3	15.1	-4.49*	0.6	1.5	0.0544*
CCOc1cc(/C=C/c2nc3cc(C)c(C)cc3s2)ccc1OCC(=O)N1CCOCC1	0.2	-7.2	4.0	nt	0.0	-2.1	nt
COc1ccc(C(CC(=O)N2CCCC(C)C2)c2c(OC)cc(OC)c3ccc(=O)oc23)cc1 (centres undefined)	nt	nt	4.0	nt	nt	nt	nt
COC(=O)c1ccc2c(=O)n(Cc3ccc(C(=O)NCCCN4CCC(C)CC4)cc3)c(=S)[nH]c2c1	-0.5	-2.3	18.1	0.559	-0.2	0.0	nt
CCNc1nc2cccnc2s1	nt	nt	15.5	-0.378	0.1	0.1	nt
CCc1ccc(-c2cc(C(=O)N/N=C/c3ccco3)[nH]n2)cc1	-1.2	-2.2	13.5	-3.19*	0.6	-0.3	0.0628*
Cc1cc(=O)oc2cc(O)c(N=Nc3ccccc3)cc12	nt	nt	17.4	nt	0.8	2.1	nt
COCCn1c(-c2ccccc2)nc2ccccc21	1.2	3.4	9.8	0.582	-0.2	-0.3	nt
